Measured values gathered from unrelated publications.
Compare with care: the assays were run in different laboratories.
Target: Vascular endothelial growth factor receptor 1 (FLT1, Homo sapiens, UniProt P17948)
One construct used (P17948 784-1338, limits assumed): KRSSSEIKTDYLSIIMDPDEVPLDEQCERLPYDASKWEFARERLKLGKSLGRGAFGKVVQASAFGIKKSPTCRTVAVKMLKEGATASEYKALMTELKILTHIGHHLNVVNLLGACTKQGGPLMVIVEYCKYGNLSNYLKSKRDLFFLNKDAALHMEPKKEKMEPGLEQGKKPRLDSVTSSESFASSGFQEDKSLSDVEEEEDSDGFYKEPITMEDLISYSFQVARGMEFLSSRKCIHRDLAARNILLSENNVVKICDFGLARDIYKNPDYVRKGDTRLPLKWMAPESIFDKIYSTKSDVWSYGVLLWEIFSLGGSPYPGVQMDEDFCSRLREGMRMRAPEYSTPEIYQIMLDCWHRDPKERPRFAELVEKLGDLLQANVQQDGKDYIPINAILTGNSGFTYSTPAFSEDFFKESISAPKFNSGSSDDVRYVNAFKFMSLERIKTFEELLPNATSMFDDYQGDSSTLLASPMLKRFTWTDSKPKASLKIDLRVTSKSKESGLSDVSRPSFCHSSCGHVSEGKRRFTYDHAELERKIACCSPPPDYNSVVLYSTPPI

Structure (SMILES)	test	conditions	quantity	result
CCCOc1ccc(OC)c(F)c1C(=O)c1ccc(C(=O)N[C@@H]2CNC[C@H]2NC(=O)c2ccc3[nH]ncc3c2)cc1	enzyme activity, inhibitor	10 µM	remaining activity	35%
O=C1NC(=O)c2cc(Nc3ccc(F)cc3)c(Nc3ccc(F)cc3)cc21	cell-free assay	0.5 µM	remaining signal	81.5%
Cc1ccc(-n2nc(C(C)(C)C)cc2NC(=O)Nc2ccc(OCCN3CCOCC3)c3ccccc23)cc1	enzyme activity, inhibitor	10 µM	inhibition	96%
CCN(CC)CCNC(=O)c1c(C)[nH]c(/C=C2\C(=O)Nc3ccc(F)cc32)c1C	enzyme activity, inhibitor	10 µM	inhibition	102%
CS(=O)(=O)N1CCCC(NC(=O)[C@H](CCC2CCCCC2)NC(=O)c2ccc(CNc3ncnc4c3nnn4-c3ccccc3)cc2)C1 (some centres unmarked)	cell-free assay, competition with immobilised ligand	0.1 µM	remaining binding	86%
Cc1ccc(Nc2nccc(N(C)c3ccc4c(C)n(C)nc4c3)n2)cc1S(N)(=O)=O	enzyme activity, inhibitor	10 µM	inhibition	102%
O=S(=O)(NC1CCC(c2cc(F)ccc2F)(S(=O)(=O)c2ccc(Cl)cc2)CC1)C(F)(F)F (centres unmarked)	cell-free assay, competition with immobilised ligand	1 µM	remaining binding	86%
CC(C)(C)c1nc(-c2cccc(NS(=O)(=O)c3c(F)cccc3F)c2F)c(-c2ccnc(N)n2)s1	enzyme activity, inhibitor, radiometric	1 µM	remaining activity	84%
O=C(O)[C@@H]1[C@@H](Cn2nnc3ccccc3c2=O)CC[C@H]1C(=O)c1ccc(OCCC2CCOCC2)cc1	cell-free assay, competition with immobilised ligand	1 µM	remaining binding	100%
Nc1nc(Nc2ccccc2)sc1C(=O)c1c(F)cccc1F	enzyme activity, inhibitor	10 µM	remaining activity	17%
CCCOc1ccc([C@@H]2[C@@H](C(=O)O)[C@H](c3ccc4c(c3)OCO4)CN2CC(=O)Nc2c(CC)cccc2CC)cc1	cell-free assay, competition with immobilised ligand	1 µM	remaining binding	94%
CC1CCCN1c1nccc(-c2cnn3ncccc23)n1 (centres unmarked)	binding	1 µM	remaining binding	100%
Cc1sc(C(=O)NC2COC2)cc1-n1cc(NC(=O)Nc2c(F)cccc2Cl)cn1	enzyme activity, inhibitor	10 µM	remaining activity	84.1%
COc1cc(-c2cn(C3CCc4c(F)cccc4N(CC(F)(F)F)C3=O)nn2)ccc1-n1cnc(C)c1 (centres unmarked)	cell-free assay, competition with immobilised ligand	1 µM	remaining binding	97%
O=C(Nc1cnn(-c2csc(C(=O)NC3COC3)c2)c1)Nc1ccccc1Cl	enzyme activity, inhibitor	5 µM	remaining activity	101%
Cc1ccc(C(=O)NCc2ccsc2)cc1C#Cc1cn(C(C)C)c2ncnc(N)c12	enzyme activity, inhibitor	1 µM	activity vs control	-1%
CSc1cccnc1N1CCN(Cc2nc3ccccc3[nH]2)CC1	cell-free assay, competition with immobilised ligand	1 µM	remaining binding	100%
CC(C)(O)[C@H]1CC[C@H](Nc2ccc3ncc(-c4cccc(C(F)(F)F)c4)n3n2)CC1	enzyme activity, inhibitor	1 µM	remaining activity	92.5%
CNCc1ccc(-c2cc(-c3nc(-c4ccc(S(=O)(=O)C(C)C)cc4)cnc3N)on2)cc1	enzyme activity, inhibitor	2 µM	inhibition	83%
COc1cc2ncnc(Nc3ccc(Oc4ccccc4)c(C)c3C)c2cc1OC	enzyme activity, inhibitor	1 µM	inhibition	0%
COc1cc(Nc2cnc(C#N)c(O[C@H](C)CN(C)C)n2)ncc1-c1cnn(C)c1	enzyme activity, inhibitor, radiometric	1 µM	remaining activity	90%
CNC(=O)c1cc2c(Oc3ccc(NC(=O)C4(C(=O)Nc5ccc(F)cc5)CC4)cc3)ccnc2cc1OC	enzyme activity, inhibitor, radiometric	1 µM	inhibition	106%
O=C1Nc2ccc(Cl)cc2C1=Cc1cc(Cl)c(O)c(Cl)c1	cell-free assay	0.5 µM	remaining signal	85%
COc1cc2nccc(Oc3ccc(NC(=O)c4c5n(n(-c6ccc(F)cc6)c4=O)CCCC5)cc3)c2cc1OC	enzyme activity, inhibitor	0.1 µM	inhibition	23%
O=C(N[C@H]1CCCCC/C=C\C2C[C@@]2(C(=O)O)NC(=O)[C@@H]2C[C@@H](Oc3ccncc3)CN2C1=O)OC1CCCC1 (some centres unmarked)	cell-free assay, competition with immobilised ligand	1 µM	remaining binding	100%
CC(C)(C)C(=O)c1sc(NC2CCCCC2)nc1N	enzyme activity, inhibitor	10 µM	remaining activity	82%
COCCOc1nc(-c2ccc(Cl)nc2)nc2c1CN(C(=O)c1ncn3ccccc13)CC2	cell-free assay, competition with immobilised ligand	0.1 µM	remaining binding	87%
Cc1ccc(NC(=O)c2ccc(CN3CCN(C)CC3)cc2)cc1Nc1nc(-c2cccnc2)cs1	cell-free assay	0.5 µM	remaining signal	96.4%
CCCS(=O)(=O)Nc1ccc(F)c(C(=O)c2c[nH]c3ncc(-c4ccc(Cl)cc4)cc23)c1F	enzyme activity, inhibitor	1 µM	inhibition	< 10%
